28 compounds from ChEMBL document CHEMBL3352209, “Chroman-4-one- and chromone-based sirtuin 2 inhibitors with antiproliferative properties in cancer cells” (J Med Chem, 2014) can be followed below.

In data set [1] the target is T1, NAD-dependent protein deacetylase sirtuin-2 (Homo sapiens) (UniProt Q8IXJ6).
T1 sequence (whole entry): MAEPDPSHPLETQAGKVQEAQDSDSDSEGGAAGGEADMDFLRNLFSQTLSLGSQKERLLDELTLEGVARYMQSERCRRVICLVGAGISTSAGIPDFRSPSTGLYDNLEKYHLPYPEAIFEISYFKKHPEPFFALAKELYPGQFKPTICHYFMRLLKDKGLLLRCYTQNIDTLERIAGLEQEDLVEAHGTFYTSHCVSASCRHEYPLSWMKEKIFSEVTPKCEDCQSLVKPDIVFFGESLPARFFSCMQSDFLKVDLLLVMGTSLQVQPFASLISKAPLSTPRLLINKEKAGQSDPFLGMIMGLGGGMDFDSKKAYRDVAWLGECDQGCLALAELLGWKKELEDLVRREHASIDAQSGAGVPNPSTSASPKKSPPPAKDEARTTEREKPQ
The experiment in a line: Inhibition of recombinant GST-tagged sirtuin-2 (unknown origin) using KI179 as substrate at 200 uM after 1 hr by fluorescence assay. The method, boiled down:
(§1)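 Recombinant GST-SIRT2 with Fluor de Lys KI179 acetyl-peptide at 0.7 Km (Km 198 μM) and NAD+ at 0.9 Km in HDAC buffer with 1 mg/mL BSA. Compound in DMSO (5% v/v) preincubated 5 min at room temperature, enzyme added, 1 h at 37 °C; developer plus 2 mM nicotinamide 45 min at 37 °C; fluorescence ex 370/em 460 nm. Single-point inhibition at 200 μM, n = 3; IC50 with 95% CI where inhibition >80%.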

The target in data set [2] is T2, NAD-dependent protein deacetylase sirtuin-2 (Homo sapiens, UniProt Q8IXJ6).
T2 sequence (Q8IXJ6 whole entry): T1 sequence (whole entry)
The experiment in a line: Inhibition of recombinant GST-tagged sirtuin-2 (unknown origin) using KI179 as substrate after 1 hr by fluorescence assay. The method, boiled down:
as §1

Data set [3] deals with A549. The experiment in a line: Antiproliferative activity against human A549 cells at 1 to 100 uM after 48 hrs by sulforhodamine B assay. The class given is functional, cell-based. In outline:
(§2)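 A549 and MCF-7 cells (DMEM, 10% FCS, penicillin/streptomycin, 37 °C, 5% CO2) seeded 3000 cells/well 24 h before dosing; 0–100 μM compound or 0.5% DMSO vehicle for 48 h (A549) or 72 h (MCF-7). Growth read by sulforhodamine B staining; mean ± SEM of two to three independent experiments; ANOVA with Tukey test.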
For orientation: Sulforhodamine B stains cellular protein and so reports cell mass.

The test system of data set [4] is MCF7. The experiment in a line: Antiproliferative activity against human MCF7 cells at 1 to 100 uM after 72 hrs by sulforhodamine B assay. The class given is functional, cell-based. In outline: as §2
Data set [5] addresses T1, NAD-dependent protein deacetylase sirtuin-2 (Homo sapiens). The experiment in a line: Inhibition of SIRT2 in human MCF7 cells assessed as alpha-tubulin acetylation at 50 to 100 uM after 18 hrs by Western blotting analysis. The class given is cell-based. In outline: (§3)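 MCF-7 cells seeded 10⁵/well, dosed 24 h later with compound plus 40 nM Trichostatin A, or 0.5% DMSO, for 6 or 18 h. Lysates separated by SDS-PAGE and blotted with acetylated α-tubulin and total α-tubulin mouse monoclonals, HRP anti-mouse and ECL detection; mean ± SEM of three independent experiments.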

The test system of data set [6] is MCF7. The experiment in a line: Cell cycle arrest in human MCF7 cells assessed as accumulation at G1/G0 phase at 100 uM after 18 hrs by propidium iodide staining-based flow cytometry. The class given is functional. The method, boiled down:
(§4)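 A549 or MCF-7 cells seeded 0.6 × 10⁶/well 6 h before exposure to compound or 0.5% DMSO vehicle for 18 h. DNA content measured by propidium iodide staining and flow cytometry, giving percent of cells in G1/G0, S and G2/M; mean ± SEM of two to four independent experiments; one-way ANOVA with Tukey test.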
Background: In flow cytometry, cells or beads pass a laser one at a time.

The subject of data set [7] is A549. The experiment in a line: Cell cycle arrest in human A549 cells assessed as accumulation at G1/G0 phase at 100 uM after 18 hrs by propidium iodide staining-based flow cytometry. The class given is functional. In outline: as §4
In data set [8] the test system is A549. The experiment in a line: Cell cycle arrest in human A549 cells assessed as reduction in G2 phase at 100 uM after 18 hrs by propidium iodide staining-based flow cytometry. The class given is functional. In outline: as §4
The subject of data set [9] is A549. The experiment in a line: Induction of apoptosis in human A549 cells at 100 uM after 18 hrs by propidium iodide staining-based flow cytometry. The class given is functional, cell-based.
In data set [10] the test system is MCF7. The experiment in a line: Induction of apoptosis in human MCF7 cells at 100 uM after 18 hrs by propidium iodide staining-based flow cytometry. The class given is functional, cell-based.
Data set [11] deals with T1, NAD-dependent protein deacetylase sirtuin-2 (Homo sapiens). The experiment in a line: Inhibition of SIRT2 in human MCF7 cells assessed as alpha-tubulin acetylation after 6 to 18 hrs by Western blotting analysis. The format is cell-based. In outline: as §3
Data set [12] shares this target. The experiment in a line: Inhibition of sirtuin-2 (unknown origin) by SIRTainty assay in presence of NAD+. Particulars: concentration not given here. The method, boiled down: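 SIRT2 run in the SIRTainty kit, which uses nicotinamidase to detect nicotinamide released from NAD+, with and without NAD+. Fluorescence ex 405/em 460 nm, given as percent inhibition of the NAD+-dependent signal.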

The subject of data set [13] is A549. The experiment in a line: Antiproliferative activity against human A549 cells at 10 uM after 48 hrs by sulforhodamine B assay. The format is functional, cell-based.
Data set [14] concerns A549. The experiment in a line: Antiproliferative activity against human A549 cells at >=50 uM after 48 hrs by sulforhodamine B assay. The class given is functional, cell-based.
The subject of data set [15] is MCF7. The experiment in a line: Antiproliferative activity against human MCF7 cells at >=50 uM after 48 hrs by sulforhodamine B assay. The format is functional, cell-based.
Data set [16] relates to MCF7. The experiment in a line: Cytotoxicity against human MCF7 cells at 100 uM after 18 hrs. The format is cell-based. Particulars: mcf7, 18 h.
The test system of data set [17] is A549. The experiment in a line: Cell cycle arrest in human A549 cells assessed as accumulation at G1/G0 phase at 50 uM after 18 hrs by propidium iodide staining-based flow cytometry. The format is functional. The method, boiled down:
as §4

Data set [18] concerns MCF7. The experiment in a line: Cell cycle arrest in human MCF7 cells assessed as accumulation at G1/G0 phase at 50 uM after 18 hrs by propidium iodide staining-based flow cytometry. The class given is functional. In outline: as §4
In data set [19] the test system is A549. The experiment in a line: Induction of apoptosis in human A549 cells at 50 uM after 18 hrs by propidium iodide staining-based flow cytometry. The class given is functional, cell-based.
Data set [20] concerns MCF7. The experiment in a line: Induction of apoptosis in human MCF7 cells at 50 uM after 18 hrs by propidium iodide staining-based flow cytometry. The class given is functional, cell-based.
Data set [21] has as its target T1, NAD-dependent protein deacetylase sirtuin-2 (Homo sapiens). Particulars: MCF7, 25 to 100 uM.
For data set [22], the system named is MCF7. The experiment in a line: Antiproliferative activity against human MCF7 cells at 10 uM after 72 hrs by sulforhodamine B assay.

The source made the active and inactive calls. The rule behind the calls is not given here.

The term inhibition denotes the relative decrease from the control value, in per cent. As usually defined, the IC50 is the concentration that inhibits the measured activity by half.

Consider `O=C1CC(CCCCO)Oc2c(Br)cc(Cl)cc21` (stereo unspecified), for which the inhibition in data set [1] worked out at 52%.
Same read-out and setting: the figure for `O=C1CC(CCCO)Oc2c(Br)cc(Cl)cc21` (stereo unspecified) is 18%; for `N/C=C1\C(=O)c2cc(Cl)cc(Br)c2OC1CCc1ccccc1` (stereo unspecified) it is 76%; for `CNC(=O)CCC1CC(=O)c2cc(Cl)cc(Br)c2O1` (stereo unspecified) it is 0.2%.
Same read-out and setting: the figure for `O=C1CC(CCc2ccc3[nH]c(=O)ccc3c2)Oc2c(Br)cc(Cl)cc21` (stereo unspecified) is 59%.
Turning to `Cc1noc(CCC2CC(=O)c3cc(Cl)cc(Br)c3O2)n1` (stereo unspecified), the results for the inhibition in [1] and in data set [11] were 77% and “Dose-dependent effect”, respectively. For the same compound, the concentration for half-maximal inhibition (IC50) in data set [2] was 12.2 µM. The “growth inhibition (GI)” value in the data set with A549 [3] and in the data set with MCF7 [4] was “Active” throughout. In addition, the inhibition entry in data set [5] was “Active”. For the same compound, the result in the data set on MCF7 [6], with A549 [7] and in the data set on A549 [8] was Active. Besides, the result in the data set with A549 [9] and with MCF7 [10] was inactive.
Regarding `Cc1noc(CCCC2CC(=O)c3cc(Cl)cc(Br)c3O2)n1` (stereo unspecified), the inhibition in data set [1] is 49%.
Turning to `CC(=O)Nc1c(CCc2ccccc2)oc2c(Br)cc(Cl)cc2c1=O`, the inhibition in data set [1] came out at 81%. In data set [2], the half-maximal inhibitory concentration (IC50) stood at 28.7 µM.
For the compound `O=C(O)CCC1CC(=O)c2cc(Cl)cc(Br)c2O1` (stereo unspecified), the inhibition in data set [1] stood at 6.8%.
Same read-out and setting: as for `O=C1CC(CCCCCO)Oc2c(Br)cc(Cl)cc21` (stereo unspecified), the figure is 67%.
On the same count and under the same terms, as for `CNC(=O)CCCC1CC(=O)c2cc(Cl)cc(Br)c2O1` (stereo unspecified), the figure is 39%; as for `Nc1c(CCc2ccccc2)oc2c(Br)cc(Cl)cc2c1=O`, 79%.
In the case of `O=C1CC(CCCN2CCOCC2)Oc2c(Br)cc(Cl)cc21` (stereo unspecified), the inhibition in data set [12] was 17%.
Take `O=C1CC(CCCN2CCCCC2)Oc2c(Br)cc(Cl)cc21` (stereo unspecified): the inhibition in data set [12] came to 40%.
As for `COC(=O)CCCC1CC(=O)c2cc(Cl)cc(Br)c2O1` (stereo unspecified), the inhibition in data set [1] amounted to 90%. Besides, in data set [2], the IC50 was 2 µM.
In the case of `CC(C)NC(=O)CCCC1CC(=O)c2cc(Cl)cc(Br)c2O1` (stereo unspecified), the inhibition in data set [1] worked out at 23%.
Same read-out and setting: the figure for `O=C(O)CCCC1CC(=O)c2cc(Cl)cc(Br)c2O1` (stereo unspecified) is 7.6%.
Same read-out and setting: the figure for `O=C(CCCC1CC(=O)c2cc(Cl)cc(Br)c2O1)NCc1ccccc1` (stereo unspecified) is 39%.
The same measure, in the same setting: as for `CCCCCC1CC(=O)c2cc(Br)ccc2O1` (stereo unspecified), the figure is 69%; as for `N#Cc1c(CCc2ccccc2)oc2c(Br)cc(Cl)cc2c1=O`, 50%.
Consider `O=C1CC(CCc2ccncc2)Oc2c(Br)cc(Cl)cc21` (stereo unspecified), for which, in data set [1], the inhibition was 73%.
Same read-out and setting: as for `O=C1CC(CCc2ccc3ncccc3c2)Oc2c(Br)cc(Cl)cc21` (stereo unspecified), the figure is 56%.
Same read-out and setting: the figure for `COCCOCC1CC(=O)c2cc(Cl)cc(Br)c2O1` (stereo unspecified) is 33%.
Turning to `O=C1CC(CCc2cccnc2)Oc2c(Br)cc(Cl)cc21` (stereo unspecified), the inhibition in [1] is 86%; in data set [11], “Dose-dependent effect”. The IC50 in data set [2] worked out at 3.7 µM. In addition, the “growth inhibition (GI)” value in the data set on A549 [3], in the data set with MCF7 [4], in the data set on A549 [13], with A549 [14], with MCF7 [15] and with MCF7 [22] was “Active” throughout. Besides, the Activity result with MCF7 [16] is recorded as “Toxic”. Moreover, the outcome in the data set on A549 [17] and in the data set on MCF7 [18] was Active. Moreover, the outcome with A549 [19] and with MCF7 [20] was inactive. Further, in data set [21], the inhibition entry was “Active”.
For `O=C1CC(CCc2ccccn2)Oc2c(Br)cc(Cl)cc21` (stereo unspecified), the inhibition in data set [1] amounted to 74%.
Same read-out and setting: the figure for `CN(C)C(=O)CCCC1CC(=O)c2cc(Cl)cc(Br)c2O1` (stereo unspecified) is 53%.
Turning to `CCCCCC1CC(=O)c2cc(Br)cc(Cl)c2O1` (stereo unspecified), in data set [1], the inhibition came to 96%. Also, in [2], the 50% inhibitory concentration (IC50) came out at 1.8 µM.
On to `COC(=O)CCC1CC(=O)c2cc(Cl)cc(Br)c2O1` (stereo unspecified), for which the inhibition in [1] was 80%. In addition, the IC50 in [2] amounted to 9.6 µM.
